FID counter: displaces DNA intercalator in HCV helicase counter-screen; DNA fluorescent intercalator displacement, fluorescence; 0.17% of 290,000 active; inhibition, % at 7.9 µM; AID 1845; in the data active means inhibition above about 37%;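 further: 0% = vehicle and 100% = reference compound; higher means more ethidium bromide displaced from hairpin DNA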
UBC13 polyUb: human UBC13 polyubiquitination inhibition. P61088. inhibition, % at 20 µM. UBC13 polyubiquitin chain formation, TR-FRET. AID 485273. 0.47% of 330,000 active; in the data active means inhibition above about 45%, passing the limit was not always enough
Target sequence (P61088 whole entry, looked up): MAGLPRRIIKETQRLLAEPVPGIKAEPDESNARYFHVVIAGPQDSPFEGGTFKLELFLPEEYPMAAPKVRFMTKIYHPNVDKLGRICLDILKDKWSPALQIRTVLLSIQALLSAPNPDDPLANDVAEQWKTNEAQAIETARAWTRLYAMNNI
TMEM16A act: activators or potentiators of mouse TMEM16A chloride channel; Q8BHY3; HEK293 TMEM16A/YFP-H148Q/I152L, iodide quench fluorescence; stronger effect = lower value; B-score at 10 µM; 0.3% of 340,000 active;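 active means fluorescence-ratio B-score plate-corrected deviation score at least 3 library SD below zero, with starting fluorescence score within 5 deviations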;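 further: channel opened by trigger with iodide after compound preincubation; score built on the fluorescence ratio of max minus min over baseline; more negative score means more quench and so TMEM16A activation or potentiation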
TMEM16A inh: mouse TMEM16A channel inhibition, primary screen; HEK293 TMEM16A/YFP iodide influx fluorescence, ionomycin; normalized B-score (activity score, 25-100; higher = stronger inhibition) at 10 µM; 1.2% of 310,000 active; AID 588511;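 active means ratio plate-corrected score three or more library SD toward inhibition, starting fluorescence score within five deviations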;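 further: score derived from kinetic fluorescence span divided by baseline fluorescence per well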
Apaf-1 inh: inhibitors of human Apaf-1 apoptosome; O14727; reconstituted apoptosome caspase-3 activity, DEVD-Rh110 fluorescence; inhibition, % at 20 µM; 0.71% of 330,000 active; AID 489030; active means inhibition of at least 40% at 20 µM;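 further: plate controls were DMSO wells for no effect and DEVD-CHO caspase inhibitor wells for full effect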
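Material: cell-free apoptosome with Apaf-1, procaspase-3 and caspase-9; Buffer or medium: Hepes pH 7.5 with detergent and BSA; Reagent: cytochrome c trigger plus (Z-DEVD)2-Rh110 caspase-3 substrate; Times: compound with Apaf-1, dATP, procaspase-3 30 min, then 50 min reaction, room temperature; Technique: Rh110 fluorescence intensity.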
Casp3 UBC13 ctr: counter-screen for UBC13 inhibitors: human caspase-3 inhibition; 4% of 1,400 active; Recombinant caspase-3, Caspase-Glo 3/7 luminescence, 60 min; shares compounds with UBC13 polyUb; inhibition, % at 20 µM;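 active means mean inhibition across replicates above about 26%, limit read from the data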;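 further: plate controls were DMSO with caspase-3 for no effect and DMSO wells lacking enzyme for full effect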
Target sequence (P42574 whole entry, looked up): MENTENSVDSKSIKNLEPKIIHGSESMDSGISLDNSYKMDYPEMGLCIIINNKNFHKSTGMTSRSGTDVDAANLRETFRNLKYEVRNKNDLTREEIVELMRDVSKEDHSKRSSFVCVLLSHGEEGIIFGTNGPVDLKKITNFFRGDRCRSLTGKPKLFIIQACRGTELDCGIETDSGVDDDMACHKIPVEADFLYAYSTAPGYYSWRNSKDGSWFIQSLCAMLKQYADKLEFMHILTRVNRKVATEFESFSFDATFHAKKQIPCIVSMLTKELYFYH
UBC13 confirm: human UBC13 polyubiquitin inhibition, confirmed. 68% of 1,400 active. inhibition, % at 10 µM. shares compounds with UBC13 polyUb. UBC13 polyubiquitination, TR-FRET, biochemical; in the data active means inhibition above about 45%
Starred values were filed as active, the others as inactive; i = inactive; x = not tested or not shown. Hits are enriched below; roughly 2.4% of the tested compounds scored in any of these assays.

SMILES	FID counter	UBC13 polyUb	TMEM16A act	TMEM16A inh	Apaf-1 inh	Casp3 UBC13 ctr	UBC13 confirm
COc1ccc(-c2c(-c3ccc(C#N)cc3)oc(=O)c3cc(OC)c(OC)cc23)cc1	x	45*	i	x	11	0	24
O=C(c1cccc(S(=O)(=O)N2CCCC2)c1)N1CCCC(C(F)(F)F)C1 (configuration not stated)	x	73*	i	i	21	-3	109*
CCCC[C@H](CN[C@@H](CNC)[C@H](C)CC)NCCC12CCC(CC1)C2	32	48*	i	i	7	-3	30
O=C(NC1CCCCCC1)c1cc(-c2ccccn2)nc2ccccc12	-32	-2	i	i	-10	x	x
O=C(Nc1nc2ccc(S(=O)(=O)N3CCOCC3)cc2s1)c1cccs1	1	11	i	i	7	x	x
NC(=O)c1nsc(C(=O)N(c2ccccc2F)C(C(=O)NCc2ccc(F)cc2)c2ccc(O)cc2)c1N (configuration not stated)	-12	47*	i	i	15	2	49*
CC(C)(C)NCc1cc(Br)ccc1OCc1cccs1	12	66*	i	i	-16	1	18
CCCCNC(=O)CNC(=S)N(Cc1cc(OC)c(OC)c(OC)c1)C1CCCC1	-20	-12	i	i	7	x	x
CC[C@H](C)[C@@H](CN[C@H](C)CNC)NCCC(c1ccccc1)c1ccccc1	28	55*	i	i	9	-4	37
C#CCOCCOCCOCCNc1nc(N2CCN(C(=O)[C@H]([C@@H](C)CC)n3cc([C@@H](N)CO)nn3)CC2)nc(N2CCN(C(=O)[C@H](Cc3cc4ccccc4[nH]3)n3cc([C@@H](N)C(C)CC)nn3)CC2)n1 (some centres not stated)	41*	60*	x	i	48*	8	46*
O=C(Nc1ccc2c(c1)OCO2)C1CCN(Cc2cc3c(cc2O)OCO3)CC1	-6	7	i	i	5	x	x
CN(C(=O)CSc1nnc(-c2ccncc2)n1Cc1ccccc1)C1CCS(=O)(=O)C1 (configuration not stated)	-2	1	i	i	-24	x	x
CCN(Cc1ccccc1)c1ccccc1	x	x	i	x	x	x	x
CN(CCNC(=O)CCCOc1cc(=O)n(C)c2ccccc12)Cc1ccccc1	6	51*	i	i	7	4	68*
CCOc1ccc(CCNC(=O)C2=C(C)C(=O)OC23CCC(C)CC3)cc1 (configuration not stated)	-20	6	i	i	5	x	x
O=C(NNC(=S)NC(=O)c1ccccc1[N+](=O)[O-])c1ccccc1Cl	-5	48*	i	i	-1	6	13
Cc1ccc(-c2nc(Nc3cccc(O)c3)c3ccccc3n2)cc1	12	17	i	i	20	x	x
Cn1c(=O)c2c(ncn2Cc2ccccc2)n(C)c1=O	-4	50*	i	i	-9	-2	30
O=C(O)CSCc1nc2scc(-c3ccccc3)c2c(=O)[nH]1	-13	-4	i	i	15	x	x
COCCCNC(=S)NNC(=O)c1ccccn1	-3	89*	i	i	3	2	101*
NC(=S)N=Nc1c(O)n(Cc2ccc(Br)cc2)c2ccccc12	8	46*	i	i	11	-2	38
CCOc1ccc(N2C(=O)C3C(c4ccccc4)=NN(c4ccccc4)C3C2=O)cc1 (configuration not stated)	-2	56*	i	i	4	-4	39
COc1ccc(CC(=O)NNC(=O)c2cnccn2)cc1	-7	4	i	i	-7	x	x
CCc1ccc(C(=O)Nn2c(C)nc3ccccc3c2=O)cc1	0	60*	i	i	1	-2	64*
CN(C)CCCN(C(=O)c1ccc(C(=O)c2ccccc2)cc1)c1nc2cc3c(cc2s1)OCCO3	30	92*	i	i	17	5	112*
SMILES	FID counter	UBC13 polyUb	TMEM16A act	TMEM16A inh	Apaf-1 inh	Casp3 UBC13 ctr	UBC13 confirm
COc1ccc2nc3cc(Cl)ccc3c(Nc3cc(C(C)C)c(O)cc3C)c2c1	21	-6	i	i	34	x	x
NCc1cc2c3c(c1)CCCN3CCC2	31	54*	i	i	-15	-2	19
CCN(CC)c1ccc(NC(=O)CCCOc2cccc(C)c2)cc1	3	-3	i	x	27	x	x
COc1ccc(C(CNC(=O)C(C)(C)Oc2ccc(Cl)cc2)N2CCOCC2)cc1 (configuration not stated)	x	x	i	x	x	x	x
Cc1cc(NC(=O)Cn2c(=O)n(CCCCC(=O)NC3CCN(Cc4ccccc4)CC3)c(=O)c3ccccc32)n[nH]1	4	52*	x	i	-11	-2	48*
CN(C)CCCn1c(SCC(=O)Nc2nc(-c3cccc(Br)c3)cs2)nc2ccccc2c1=O	8	116*	i	i	29	2	134*
CCOC(=O)c1ccc(NC(=O)c2nc[nH]c2C(=O)NC2CCN(C(=O)OC(C)(C)C)CC2)cc1	x	92*	i	i	12	-1	92*
C#CCOCCOCCOCCNc1nc(N2CCN(C(=O)[C@H]([C@@H](C)CC)n3cc([C@@H](N)Cc4ccc(O)cc4)nn3)CC2)nc(N2CCN(C(=O)[C@H]([C@@H](C)CC)n3cc([C@@H](N)Cc4ccc(O)cc4)nn3)CC2)n1	36	54*	i	i	30	-3	40
CCc1nn(C(C)C(=O)NCc2ccc(Cl)cc2)c(=O)c2cc3occc3n12 (configuration not stated)	-46	2	i	i	10	x	x
COc1ccccc1CNC(=O)[C@@H](NC(=O)C1CCN(C(=O)[C@@H]2CCCN2)CC1)C(C)C	-3	10	i	i	3	x	x
S=c1[nH]cnc2sc(Nc3ccccc3)nc12	-4	x	i	i	x	x	x
CCN1CCN(C(=O)c2cc3c(s2)-c2c(C)cccc2OC3)CC1	5	80*	i	i	1	54*	76*
Cc1cc(C)c2sc(N(CCCN(C)C)C(=O)c3ccc(S(=O)(=O)N4CCc5ccccc5C4)cc3)nc2c1	x	87*	i	i	23	-5	112*
COc1ccc(Cc2nnc(SCC(=O)NCCc3ccccc3)o2)cc1	-26	4	i	i	-5	x	x
Cc1ccc(C(NC(=O)C(C)C)c2cc([N+](=O)[O-])c3cccnc3c2O)cc1 (configuration not stated)	-2	-78	i	i	20	x	x
Cc1ccc(S(=O)(=O)CCC(=O)OCc2cc(=O)oc3cc(C)ccc23)cc1	x	-6	i	x	14	x	x
O=C1CCCN1CC(O)CS(=O)(=O)Cc1ccc(Cl)c(Cl)c1 (configuration not stated)	-6	5	i	i	-4	x	x
NCCCCc1ccc2ccc3cccc4ccc1c2c34	x	49*	i	x	29	-1	85*

Assay outcomes (PubChem)
